# Published values from different studies.
# Each line is one published result; the experiments were not run side by side.
# Target: Protein-tyrosine kinase 2-beta (PTK2B, Homo sapiens, UniProt Q14289)
SMILES,observed,method,concentration,remaining binding [%]
O=C(NCCCN1CCOCC1)c1ccc(Nc2nccc(-c3cc4ccccc4s3)n2)cc1,binding,competition with immobilised ligand,1 µM,64
CNC(=O)[C@@H]1CC[C@@H](n2c(-c3ccc4cnccc4c3)nc3ccc(C(=O)NCc4cccc(C(N)=O)c4)cc32)C1,binding,competition with immobilised ligand,1 µM,99
FC(F)(F)Oc1cccc(-c2cnc3ccc(-c4ccncc4)nn23)c1,cell-free assay,competition with immobilised ligand,5 µM,76
C[C@H]1CCN(c2nccc(-c3cnn4ncccc34)n2)C1,binding,,1 µM,100
O=C(c1ccc(Nc2nccc(-c3cc4ccccc4s3)n2)cc1)N1CCC(N2CCCC2)CC1,binding,competition with immobilised ligand,1 µM,81
COc1cnc(Nc2cccc(S(N)(=O)=O)c2)nc1N1CCN(c2ccccc2)C(=O)C1,binding,competition with immobilised ligand,1 µM,100
Nc1cnc(N2CCc3cc(S(=O)(=O)Nc4c(F)cc(Cl)cc4F)cc(N4CCCC4=O)c32)nc1,cell-free assay,competition with immobilised ligand,1 µM,100
CCN1CCN(Cc2ccc(C(=O)Nc3ccc(C)c(Oc4ccc5c(c4)CC(=O)N5)c3)cc2C(F)(F)F)CC1,binding,competition with immobilised ligand,1 µM,49
C[C@H](c1cccc(C#N)c1)n1cc(Cl)cc(C(N)=O)c1=N,cell-free assay,competition with immobilised ligand,1 µM,100
CN(CCCC(F)(F)F)c1nccc(-c2cnn3ncccc23)n1,binding,,1 µM,100
C=CC(=O)N1CCC(C(=O)NCC(=O)N2CCN(c3nc(-c4cnc(N)nc4C(F)F)nc(N4CCOCC4)n3)CC2)CC1,binding,competition with immobilised ligand,1 µM,100
N[C@H]1CCN(c2nccc(-c3cnn4ncccc34)n2)C1,binding,,1 µM,100
O=C(O)[C@H]1[C@H](Cn2nnc3ccccc3c2=O)CC[C@@H]1C(=O)c1ccc(OCCC2CCOCC2)cc1,cell-free assay,competition with immobilised ligand,1 µM,75
O=C(Nc1c[nH]nc1C(=O)NC1CCNCC1)c1cc(F)cc(F)c1,binding,competition with immobilised ligand,1 µM,91
O=C(NCCCN1CCOCC1)c1ccc(Nc2ncc(Cl)c(-c3ccc(Cl)s3)n2)cc1,binding,competition with immobilised ligand,1 µM,41
COc1ccnn2ncc(-c3ccnc(N(C)C)n3)c12,binding,,1 µM,100
CN(C)C(=O)Cn1cc(-c2nc([C@@](C)(c3ccc(-c4cnc(N)nc4)cc3)C3CC3)no2)cn1,cell-free assay,competition with immobilised ligand,1 µM,87
CN(C)c1ncc(F)c(-c2cnn3ncccc23)n1,binding,,1 µM,100
NS(=O)(=O)c1cc(NC(=O)C2(c3ccccc3Cl)CC2)ccc1Oc1cccc(Cl)c1,cell-free assay,competition with immobilised ligand,1 µM,91
CC1CCCN1c1nccc(-c2cnn3ncccc23)n1 (stereo not drawn),binding,,1 µM,100
CS(=O)(=O)c1cc(C2(NC(=O)c3cncc4c3cnn4-c3ccc(F)cc3)CC2)ccn1,cell-free assay,competition with immobilised ligand,1 µM,100
